Compound activity (PubChem)
In the library only some 2.6% were active in any assay of this set; here they are far more common.
SIRT5 block: SIRT5 desuccinylase inhibitors, primary screen, biochemical, fluorescence imaging, single point, set 5 | NAD-dependent protein deacylase sirtuin-5, mitochondrial (Homo sapiens), Q9NXA8 | Purified SirT5, succinyl-peptide AMC, trypsin-coupled fluorescence | inhibition, % at 15 µM | hit rate 1.1% among 330,000; in the data active = inhibition above about 15%
UCH37 DUB inh: inhibitors of human UCH37 deubiquitinase, primary screen, biochemical, Ub-AMC cleavage, fluorescence. Ubiquitin carboxyl-terminal hydrolase isozyme L5 (Homo sapiens), Q9Y5K5. purified proteasome/UCH37. inhibition, % (concentration not given with the values). hit rate 0.33% among 330,000. AID 588478, 2011;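 active = mean inhibition over replicate wells above about 20%, limit read from the data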;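 note: 0% = compound-free wells with enzyme and 100% = wells lacking proteasome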
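Material: human UCH37 enzyme supplied as purified proteasome complex / Amount: 0.15 nM proteasome as dispensed / Buffer or medium: pH 7.4 Tris-HCl (50 mM) with ovalbumin, ATP-MgCl2, DTT / Times: preincubation 30 min, reaction 25 min, room temperature / Technique: AMC fluorescence from Ub-AMC cleavage, excitation 355 nm, emission 460 nm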
NSD2 inh: NSD2 histone methyltransferase inhibitors, primary screen, biochemical, AlphaScreen, single concentration, set 2 | NSD2 peptide methylation, 120 min | AID 743445, 2014 | hit rate 0.54% among 310,000 | inhibition, % at 12.5 µM; in the data active = inhibition above about 50%
Target sequence (O96028 whole entry, looked up): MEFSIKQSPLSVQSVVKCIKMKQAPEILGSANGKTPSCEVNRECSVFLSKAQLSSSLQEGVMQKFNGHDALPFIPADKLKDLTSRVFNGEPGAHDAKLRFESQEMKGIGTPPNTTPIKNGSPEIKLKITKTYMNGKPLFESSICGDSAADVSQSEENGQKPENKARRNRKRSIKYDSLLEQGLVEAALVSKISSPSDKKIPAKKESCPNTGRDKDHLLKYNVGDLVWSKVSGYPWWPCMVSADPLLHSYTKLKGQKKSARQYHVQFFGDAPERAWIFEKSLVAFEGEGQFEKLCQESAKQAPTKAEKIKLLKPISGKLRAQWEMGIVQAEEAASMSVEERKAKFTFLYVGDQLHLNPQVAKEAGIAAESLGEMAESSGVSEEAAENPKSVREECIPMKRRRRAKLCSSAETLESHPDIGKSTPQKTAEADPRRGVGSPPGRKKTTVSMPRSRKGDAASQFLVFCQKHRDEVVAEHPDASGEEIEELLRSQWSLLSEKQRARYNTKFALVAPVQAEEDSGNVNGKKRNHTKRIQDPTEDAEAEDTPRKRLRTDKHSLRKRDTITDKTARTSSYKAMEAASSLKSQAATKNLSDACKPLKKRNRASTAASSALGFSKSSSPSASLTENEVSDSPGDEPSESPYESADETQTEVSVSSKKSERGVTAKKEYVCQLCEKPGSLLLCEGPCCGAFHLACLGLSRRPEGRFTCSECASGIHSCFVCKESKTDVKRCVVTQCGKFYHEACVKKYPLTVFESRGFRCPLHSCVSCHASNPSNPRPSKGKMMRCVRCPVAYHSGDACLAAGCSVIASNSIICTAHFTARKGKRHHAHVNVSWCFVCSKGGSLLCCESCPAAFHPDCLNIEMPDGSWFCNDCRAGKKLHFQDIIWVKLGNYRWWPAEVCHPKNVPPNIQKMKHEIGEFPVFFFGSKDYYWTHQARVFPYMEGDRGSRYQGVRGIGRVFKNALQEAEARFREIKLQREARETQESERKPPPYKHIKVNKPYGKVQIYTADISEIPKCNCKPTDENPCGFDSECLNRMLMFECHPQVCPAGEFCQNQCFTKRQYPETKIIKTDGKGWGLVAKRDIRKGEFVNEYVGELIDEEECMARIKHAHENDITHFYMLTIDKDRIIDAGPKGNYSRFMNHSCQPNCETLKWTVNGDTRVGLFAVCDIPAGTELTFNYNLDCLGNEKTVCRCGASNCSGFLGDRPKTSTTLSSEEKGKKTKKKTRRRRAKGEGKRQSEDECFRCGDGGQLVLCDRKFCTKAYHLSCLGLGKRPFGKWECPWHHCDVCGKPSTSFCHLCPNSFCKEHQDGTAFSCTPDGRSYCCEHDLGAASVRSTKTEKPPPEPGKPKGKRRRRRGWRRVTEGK
CASP6 VEID inh: human caspase-6 inhibitors, primary screen, biochemical, VEID-R110 fluorescence, single point, set 2; P55212; inhibition, % at 12.5 µM; hit rate 0.53% among 350,000; purified caspase-6, Z-VEID-R110 cleavage fluorescence;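 active = mean inhibition across replicates at least about 35%, with every replicate also reaching that limit, limit read from the data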;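 note: 0% = median of neutral control wells and 100% = no fluorescence left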
FGF22 binding: binders of human FGF22 protein, primary screen, FGF22 synaptogenesis inhibitor project, biophysical, thermal shift, single point; Fibroblast growth factor 22 (Homo sapiens), Q9HCT0; recombinant FGF22 thermal shift, SYPRO orange fluorescence; percent of sucrose octasulfate shift, DMSO zero; activity (Tm shift, normalised), % at 9.99 µM; hit rate 1.5% among 340,000;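 active = mean Tm shift, scaled 0 neutral to 100 positive control, at about 1.3% or above, every replicate too, limit read from the data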
* marks the source's active call; other numbers are inactive results; . = no result shown.

SMILES	SIRT5 block	UCH37 DUB inh	NSD2 inh	CASP6 VEID inh	FGF22 binding
C[C@@H]1CN([C@@H](C)CO)C(=O)Cc2cc(NS(=O)(=O)c3cn(C)cn3)ccc2O[C@@H]1CN(C)C(=O)Nc1ccc2c(c1)OCO2	1	.	.	-2	0
COc1ccccc1NS(=O)(=O)c1cccc(C(=O)NC2CCN(Cc3ccccc3)CC2)c1	.	1	-6	.	.
O=C1NC(=S)NC1=Cc1ccco1	4	11	.	44*	0
O=C(CN1C(=O)NC2(CCCc3ccccc32)C1=O)NC1CCCCC1 (stereo not drawn)	16*	-2	1	0	0
CC1(C)NC(=O)N(CCOCCOc2ccccc2-c2ccccc2)C1=O	26*	0	-12	1	0
CCCCN1C(=O)C(CC(=O)NC2CC2)CC(C(=O)N(CC)CC)=C1C (stereo not drawn)	.	.	.	3	43*
O=C(C[C@@H]1CC[C@H]2[C@@H](COC[C@H](O)CN2S(=O)(=O)c2cccc(F)c2)O1)NCCCN1CCOCC1	-4	.	.	-30	0
Cc1nc(-c2ccccc2)sc1C(=O)NS(=O)(=O)c1ccc(CN2CCN(c3ccccc3)CC2)cc1	22*	.	.	14	1
O=c1c2ccccc2nc(/C=C/c2cccnc2)n1Cc1ccccc1	-2	11	-2	46*	0
C[C@@H]1CN([C@@H](C)CO)C(=O)c2cc(NC(=O)Nc3ccc(F)cc3)ccc2O[C@@H](C)CCCCO[C@@H]1CN(C)C(=O)Cc1ccccc1	3	.	.	1	-1
O=C(C[C@@H]1CC[C@@H]2[C@H](COC[C@H](O)CN2C(=O)c2ccncc2)O1)Nc1ccc(-c2ccccc2)cc1	1	.	.	-1	-1
CNC(=O)C[C@H]1CC[C@H]2[C@@H](COc3ccc(NC(=O)c4ccccc4OC)cc3C(=O)N2C)O1	2	.	.	0	0
N#CC(C#N)=C(N)/C(C#N)=C/c1cc(O)c(O)c(O)c1	13	.	.	41*	0
COc1ccc(CCN2CC(C(=O)NCCc3ccc(C)cc3)CC2=O)cc1OC (stereo not drawn)	-3	3	1	48*	0
CC(c1ccncn1)N(C)Cc1nc(-c2ccc(C(F)(F)F)cc2)no1 (stereo not drawn)	1	1	2	1	0
CCCNC(=O)c1onc(CSc2ccc(F)c(F)c2)c1C(=O)NCCC	-2	2	.	0	36*
O=C1NC(c2ccccc2)=CC(c2ccccc2)N1 (stereo not drawn)	1	4	-4	2	44*
CC1(OC(=O)C2CCCC2)C(=O)C=C2C=C3CCCCN3C=C2C1=O (stereo not drawn)	.	3	.	.	.
Cn1ccs/c1=N\C(=O)Nc1cccc(Cl)c1	-2	.	-3	-4	43*
COc1ccc(-c2[nH]ncc2CN(C)Cc2cccnc2)c(OC)c1	-1	-1	-3	2	43*
C[C@@H]1CN([C@H](C)CO)C(=O)CCCn2nncc2CO[C@@H]1CN(C)Cc1ccc(-c2ccccc2)cc1	-1	.	.	0	0
CC(CC(=O)Nc1ccc2c(c1)OCO2)=NNC(=O)OC(C)(C)C	.	1	.	.	.
CCCNC(=O)C[C@H]1CC[C@H]2[C@@H](COc3ccc(NC(=O)NCCC)cc3C(=O)N2C)O1	7	.	.	.	.
C[C@H]1CCCCO[C@H](CN(C)S(=O)(=O)c2cccs2)[C@@H](C)CN([C@@H](C)CO)C(=O)c2cc(NS(=O)(=O)c3cn(C)cn3)ccc2O1	-6	.	.	3	0
CO[C@@H]1CN(C)C(=O)c2ccc(NS(C)(=O)=O)cc2OC[C@@H](C)N(Cc2nccs2)C[C@H]1C	20*	.	.	0	0
SMILES	SIRT5 block	UCH37 DUB inh	NSD2 inh	CASP6 VEID inh	FGF22 binding
C[C@@H]1CN([C@H](C)CO)C(=O)c2cccc(NC(=O)C3CCOCC3)c2O[C@@H]1CN(C)Cc1ccc(C(=O)Nc2ccccc2N)cc1	16*	.	.	2	-1
C[C@@H]1CN([C@@H](C)CO)C(=O)c2cccc(NC(=O)Nc3cccc4ccccc34)c2O[C@H]1CN(C)S(C)(=O)=O	-2	.	.	-4	0
CCOc1cc(/C=N/Nc2ccc(C(=O)O)cc2)ccc1OC(=O)c1ccccc1C	26*	.	5	14	-1
CC1CCc2[nH]c3ccc(C(=O)NCCCOC(C)C)cc3c2C1 (stereo not drawn)	0	-1	16	3	0
COc1ccc(S(=O)(=O)N(C)C[C@@H]2OCCCC[C@H](C)Oc3ccc(NS(=O)(=O)c4ccc(F)cc4)cc3C(=O)N([C@H](C)CO)C[C@H]2C)cc1	19*	.	.	3	0
Cc1cccc(-c2ccc([C@H]3[C@@H](CO)N4CCCCN(CCC(F)(F)F)C[C@H]34)cc2)c1	-1	.	.	-9	0
CCN1CCN(CCCNC(=O)C2CCCN(c3nnc(-n4cccc4)s3)C2)CC1 (stereo not drawn)	.	23*	-3	.	.
O=C(NCC1CC1)[C@@H]1[C@@H](CO)[C@@H]2Cn3c(ccc(-c4ccccc4)c3=O)[C@H]1N2CC1CC1	-5	.	.	-3	0
